PfGluPho inh = PfG6PD enzyme inhibitors, primary screen, biochemical, fluorescence intensity, uHTS | AID 504690, 2011 | glucose-6-phosphate dehydrogenase-6-phosphogluconolactonase (Plasmodium falciparum 3D7) | PfGluPho enzyme, NADPH resazurin-diaphorase fluorescence | 0.78% of 350,000 active | inhibition, % at 20 µM;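 active = inhibition reaching at least a set limit at 20 µM in the primary screen, cut at about 59% in these data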;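 also: 0% = DMSO wells with substrate and 100% = DMSO wells lacking glucose-6-phosphate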
HKDC1 inhibitor = HKDC1 hexokinase inhibitors, primary screen, biochemical, fluorescence, uHTS | Q2TB90 | recombinant HKDC1, G6PDH/diaphorase resazurin coupled fluorescence | inhibition, % at 20 µM | 0.16% of 340,000 active | AID 493160, 2011;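 active = inhibition above about 35% when tested at 20 µM, limit read from the data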;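 also: plate controls were DMSO wells with enzyme for no effect and DMSO wells lacking enzyme for full effect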
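Assay system: in-house recombinant HK5 (HKDC1) enzyme. Input: HKDC1 at 5 µg/mL. Medium: Tris pH 8.0 buffer with MgCl2, Tween-20, BSA, BME. Dosing: single 20 µM dose. Schedule: 90 min reaction incubation at room temperature, dark. Signal: resazurin-to-resorufin fluorescence via G6PDH and diaphorase coupling, 525/613 nm. Controls: DMSO-enzyme wells negative, buffer-substituted wells positive.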
PKA-R2B activ = activators of PKA-R2B holoenzyme, primary screen, biochemical, fluorescence polarization, Cy5-IP20, human. PKA-R2B holoenzyme dissociation; R2B truncated from residue 108, S112A mutant; 0% DMSO only, 100% 113 µM cGMP. 0.079% of 340,000 active. activation, % at 11.4 µM. cAMP-dependent protein kinase catalytic subunit beta (Homo sapiens) + cAMP-dependent …. AID 504700, 2011;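 active = activation above a cutoff set at the mean over all compounds plus 3 SD, cut at about 18% in these data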;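 also: higher means more holoenzyme dissociation and a rise in polarization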
PKA-R1A activ = activators of PKA-R1A holoenzyme, primary screen, biochemical, fluorescence polarization, Cy5-IP20, bovine R1A, mouse PKAc | cAMP-dependent protein kinase type I-alpha regulatory subunit (Bos taurus) + … | PKA-R1A dissociation; scaled: DMSO 0%, 113 µM cGMP 100% | activation, % at 11.4 µM | 0.083% of 340,000 active | AID 504707, 2011;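 active = percent activation above the mean of all tested compounds plus 3 SD, cut at about 19% in these data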;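 also: higher means more PKAc released from R1A so a rise in polarization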
ATG4B inh = ATG4B protease inhibitors, primary screen, biochemical, fluorescence, uHTS | Cysteine protease ATG4B (Homo sapiens), Q9Y4P1 | ATG4B cleavage of LC3-PLA2, NBD-HPC fluorescence, 1 h | inhibition, % at 8.33 µM | 0.51% of 340,000 active | AID 504462, 2011; in the data active = inhibition above about 40%
Target sequence (Q9Y4P1 whole entry, looked up): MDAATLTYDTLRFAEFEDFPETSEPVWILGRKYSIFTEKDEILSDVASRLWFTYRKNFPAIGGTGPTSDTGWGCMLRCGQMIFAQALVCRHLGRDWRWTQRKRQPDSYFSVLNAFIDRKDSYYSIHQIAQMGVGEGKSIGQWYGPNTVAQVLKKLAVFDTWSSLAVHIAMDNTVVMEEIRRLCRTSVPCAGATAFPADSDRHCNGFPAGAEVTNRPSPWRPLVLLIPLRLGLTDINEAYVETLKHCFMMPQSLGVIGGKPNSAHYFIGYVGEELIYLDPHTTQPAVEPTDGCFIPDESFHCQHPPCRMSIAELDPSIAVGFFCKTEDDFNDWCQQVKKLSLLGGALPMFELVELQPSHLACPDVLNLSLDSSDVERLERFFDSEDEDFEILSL
T cell HTS = modulators of CD8 T cell-vesicle binding, primary screen, mouse 2C CD8+ T cells, flow cytometry; 2C CD8+ T cell-vesicle binding; hits give low values; response (vesicle binding), % at 7 µM; 0.068% of 330,000 active; AID 2052, 2009;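 active = response, share of CD8 T cells binding vesicles, and their 90th percentile fluorescence all below set limits, cut at about 80% in these data, passing the limit was not always enough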;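 also: values below 100% mean blocked vesicle binding to the CD8+ T cells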
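incubation = binding step 1.5 h, 37 °C, antibody labelling 20 min, ice | test system = 2C mouse CD8+ T cells | read-out basis = percent CD8+ FL2 mean versus row control | controls = Peptide-free naked vesicles (low) and QL9 vesicles with 0.7% DMSO vehicle (high) | detection = flow cytometry of vesicle-bound cells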
R1A FP artifact = FP signal interference without PKA proteins, confirmation, artefact control for PKA-R1A activator project, biochemical, fluorescence polarization, triplicate; shares compounds with PKA-R1A activ; AID 504799, 2011; 7% of 280 active; activation, % at 11.4 µM; Cy5-IP20 peptide alone, fluorescence polarization artifact counterscreen;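 active = mean activation over triplicate runs exceeds the adjusted cutoff derived for the parent primary screen, cut at about 19% in these data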;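 also: no PKA protein present so any polarization rise reflects compound interference; 0% = tracer peptide mix alone and 100% = mix with added PKA catalytic subunit; higher means stronger polarization artifact and likely false positive in parent screen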
PKA-R1A confirm = activators of PKA-R1A holoenzyme, confirmation, biochemical, fluorescence polarization, Cy5-IP20, triplicate; PKA-R1A holoenzyme dissociation; activation, % at 11.4 µM; shares compounds with PKA-R1A activ; 9% of 280 active;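 active = mean activation over replicate wells exceeds the adjusted hit threshold taken from the earlier primary screen, cut at about 20% in these data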;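 also: 0% = holoenzyme mix with DMSO only and 100% = cGMP-activated control wells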
Starred values were filed as active, the others as inactive. Only some compounds are listed: those with a hit (about 1.6% of all), similar ones and a draw of the others.

For COC(=O)c1c(NC(=S)Nc2ccccc2Cl)sc(C)c1C the results were PfGluPho inh 1.0, HKDC1 inhibitor -7.1, PKA-R2B activ -9.2, PKA-R1A activ 20.5*, ATG4B inh -3.8, T cell HTS 689.5, R1A FP artifact 0.0 and PKA-R1A confirm 0.0.
`N=C1C(=O)OCC1c1ccccc1NC(=O)c1ccccc1` (stereo not drawn) gave PfGluPho inh -6.5, HKDC1 inhibitor 14.8, PKA-R2B activ -7.3, PKA-R1A activ -8.4, ATG4B inh -0.4 and T cell HTS 143.5.
`COc1cc(/C=C/CNC[C@H]2O[C@@H](n3cc(C)c(=O)[nH]c3=O)C[C@@H]2O)ccc1O` gave PfGluPho inh 1.1, PKA-R2B activ -7.3 and PKA-R1A activ 1.0.
For O=C(C1=C(O)C(=O)N(Cc2ccco2)C1c1cccc(O)c1)c1ccco1 (stereo not drawn) the results were PfGluPho inh 30.0, HKDC1 inhibitor 0.0, PKA-R2B activ 1.5, PKA-R1A activ 19.5*, ATG4B inh 3.4, T cell HTS 196.4, R1A FP artifact -0.6 and PKA-R1A confirm -1.0.
CC1CCCN(CCC(=O)c2ccc(Br)cc2)C1 (stereo not drawn) was read as PfGluPho inh 11.6, HKDC1 inhibitor 4.5, PKA-R2B activ -3.4, PKA-R1A activ 18.8*, ATG4B inh -1.1, T cell HTS 321.0, R1A FP artifact 3.1 and PKA-R1A confirm -1.0.
For COCCN(C(=O)CSc1nc2nc(C)cc(C)n2n1)c1c(N)n(Cc2ccccc2)c(=O)[nH]c1=O the results were PfGluPho inh -5.4, HKDC1 inhibitor 0.1, PKA-R2B activ -0.9, PKA-R1A activ 20.0*, ATG4B inh -4.3, T cell HTS 835.3, R1A FP artifact 5.2 and PKA-R1A confirm 2.6.
COC(=O)C1CCN(C(=O)COC(=O)c2cccc(NS(=O)(=O)c3ccccc3)c2)CC1 was read as PfGluPho inh -1.9, HKDC1 inhibitor -4.2, PKA-R2B activ -10.0, PKA-R1A activ -14.7, ATG4B inh -3.6 and T cell HTS 168.3.
Screening O=C(Cn1cccc1C(=O)c1ccccc1)NCCc1ccccc1 returned PfGluPho inh -5.1, HKDC1 inhibitor -2.6, PKA-R2B activ -1.9, PKA-R1A activ -8.9, ATG4B inh 3.5 and T cell HTS 273.9.
Screening O=C(O)CCCCCn1c(SCc2cc(=O)n3cc(Cl)ccc3n2)nc2ccsc2c1=O returned PfGluPho inh -3.1, HKDC1 inhibitor -1.1, PKA-R2B activ -5.8, PKA-R1A activ 7.0, ATG4B inh 33.9 and T cell HTS 250.8.
`CN(Cc1ccccc1)C(=O)C1CCN(S(=O)(=O)c2ccc(-n3cnnn3)cc2)CC1` gave PfGluPho inh -3.5, HKDC1 inhibitor 3.5, PKA-R2B activ 9.5, PKA-R1A activ 20.7*, ATG4B inh -7.6, T cell HTS 160.2, R1A FP artifact 3.3 and PKA-R1A confirm 2.5.
Nc1nnnn1/N=C/c1ccccn1 was read as PfGluPho inh -1.0, HKDC1 inhibitor 6.0, PKA-R2B activ -2.8, PKA-R1A activ 20.8*, ATG4B inh -2.5, T cell HTS 361.5, R1A FP artifact -0.3 and PKA-R1A confirm 4.9.
Screening N#C/C(=C/c1ccco1)C(N)=S returned PfGluPho inh 25.6, HKDC1 inhibitor 0.9, PKA-R2B activ -2.8, PKA-R1A activ 18.8*, ATG4B inh 7.7, T cell HTS 297.5, R1A FP artifact 1.6 and PKA-R1A confirm 3.3.
For CC(C)(C)S(=O)(=O)c1cnc(-c2ccccn2)nc1N the results were PfGluPho inh -11.7, HKDC1 inhibitor -1.1, PKA-R2B activ -2.8, PKA-R1A activ 19.8*, ATG4B inh -1.3, T cell HTS 402.6, R1A FP artifact 5.1 and PKA-R1A confirm 1.0.
`C[C@H]1CN([C@@H](C)CO)C(=O)Cc2cc(NS(=O)(=O)c3ccc(Cl)cc3)ccc2O[C@@H]1CN(C)C(=O)Nc1cccc2ccccc12` gave PfGluPho inh 11.9, HKDC1 inhibitor 14.2, PKA-R2B activ -3.5, PKA-R1A activ -4.4 and T cell HTS 383.4.
For CSCC[C@H](NC(=O)Cc1c(C)c2c(cc(C)c3c(C)coc32)oc1=O)C(=O)O the results were PfGluPho inh -3.5, HKDC1 inhibitor -0.5, PKA-R2B activ 9.9, PKA-R1A activ -4.0, ATG4B inh 0.2 and T cell HTS 147.6.
`O=C(Nc1ccc(Oc2cccnc2)cc1)C1CCN(Cc2ccccc2)CC1` gave PfGluPho inh -11.5, HKDC1 inhibitor 4.1, PKA-R2B activ 1.8, PKA-R1A activ 18.7*, ATG4B inh 2.7, T cell HTS 646.5, R1A FP artifact 2.4 and PKA-R1A confirm 1.2.
Screening COc1cccc(CNCc2cc(OC)cc(OC)c2)c1 returned PfGluPho inh 0.8, HKDC1 inhibitor -6.4, PKA-R2B activ 6.3, PKA-R1A activ 21.0*, ATG4B inh -1.0, T cell HTS 191.8, R1A FP artifact 5.2 and PKA-R1A confirm 4.2.
For CCCCn1c(N)c(N(CC(C)C)C(=O)c2cccc(-n3cnnn3)c2)c(=O)[nH]c1=O the results were PfGluPho inh -15.6, HKDC1 inhibitor 1.6, PKA-R2B activ 0.2, PKA-R1A activ -2.7, ATG4B inh 4.6 and T cell HTS 246.8.
`CC(C)C(=O)Nc1c2c(nc3c1CCC3)CCCC2` gave PfGluPho inh -16.5, HKDC1 inhibitor -3.0, PKA-R2B activ 4.9, PKA-R1A activ 23.9*, ATG4B inh -4.6, T cell HTS 177.8, R1A FP artifact 3.3 and PKA-R1A confirm -0.1.
Screening Cc1ccc(S(=O)(=O)/C(C#N)=C/c2c(N3CCN(Cc4ccccc4)CC3)nc3ccccn3c2=O)cc1 returned PfGluPho inh -4.0, HKDC1 inhibitor 1.3, PKA-R2B activ -2.6, PKA-R1A activ -3.0, ATG4B inh 28.5 and T cell HTS 130.7.
`Cc1ccc(C(=O)c2ccccc2C(=O)OCC(=O)N2CCCC2)cc1` gave PfGluPho inh 20.6, HKDC1 inhibitor -1.4, PKA-R2B activ 2.7, PKA-R1A activ 20.4*, ATG4B inh -1.2, T cell HTS 438.8, R1A FP artifact 2.5 and PKA-R1A confirm 7.9.

Screens (PubChem)
